Source: ChEMBL document CHEMBL2062453, “Lead optimization through VLAK protocol: new annelated pyrrolo-pyrimidine derivatives as antitumor agents” (2012)

Legend:
Type in all cases: functional
CCRF-CEM = assay: Cytotoxicity against human CCRF-CEM cells assessed as cell growth at 10 uM after 48 hrs by SRB assay relative to control; conditions: read-out: Activity
Method in brief: (§1)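 NCI primary screen of about 60 human tumour lines. Cells inoculated and preincubated, then a single test concentration added and cultures incubated 48 h. Result given as percent growth (G%) of treated versus untreated control cells.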

HT-29 = assay: Cytotoxicity against human HT-29 cells assessed as cell growth at 10 uM after 48 hrs by SRB assay relative to control; conditions: HT-29, 48 h, read-out: Activity; method in brief: as §1
SK-MEL-2 = assay: Cytotoxicity against human SK-MEL-2 cells assessed as cell growth at 10 uM after 48 hrs by SRB assay relative to control; conditions: SK-MEL-2, 48 h, read-out: Activity
UACC-62 = assay: Cytotoxicity against human UACC62 cells assessed as cell growth at 10 uM after 48 hrs by SRB assay relative to control; conditions: UACC-62, 48 h, read-out: Activity
Method in brief: (§2)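 NCI single-dose primary screen across about 60 human tumour lines. Each line was inoculated and preincubated on microtiter plates, then exposed to one concentration of agent for 48 h. Growth is reported as percent growth (G%) of treated cells versus untreated control cells.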

HOP-62 = assay: Cytotoxicity against human HOP62 cells assessed as cell growth at 10 uM after 48 hrs by SRB assay relative to control; conditions: HOP-62, 48 h, read-out: Activity; method in brief: as §1
MCF7 = assay: Cytotoxicity against human MCF7 cells assessed as cell growth at 10 uM after 48 hrs by SRB assay relative to control; conditions: MCF7, 48 h, read-out: Activity; method in brief: as §1
SK-OV-3 = assay: Cytotoxicity against human SKOV3 cells assessed as cell growth at 10 uM after 48 hrs by SRB assay relative to control; conditions: SK-OV-3, 48 h, read-out: Activity
NCI-H226 = assay: Cytotoxicity against human NCI-H226 cells assessed as cell growth at 10 uM after 48 hrs by SRB assay relative to control; conditions: NCI-H226, 48 h, read-out: Activity
MDA-MB-468 = assay: Cytotoxicity against human MDA-MB-468 cells assessed as cell growth at 10 uM after 48 hrs by SRB assay relative to control; conditions: MDA-MB-468, 48 h, read-out: Activity
SW-620 = assay: Cytotoxicity against human SW620 cells assessed as cell growth at 10 uM after 48 hrs by SRB assay relative to control; conditions: SW-620, 48 h, read-out: Activity; method in brief: as §2
A549 = assay: Cytotoxicity against human A549 cells assessed as cell growth at 10 uM after 48 hrs by SRB assay relative to control; conditions: A549, 48 h, read-out: Activity; method in brief: as §1
KM12 = assay: Cytotoxicity against human KM12 cells assessed as cell growth at 10 uM after 48 hrs by SRB assay relative to control; conditions: KM12, 48 h, read-out: Activity; method in brief: as §1
HCT-116 = assay: Cytotoxicity against human HCT116 cells assessed as cell growth at 10 uM after 48 hrs by SRB assay relative to control; conditions: HCT-116, 48 h, read-out: Activity; method in brief: as §1
NCI/ADR-RES = assay: Cytotoxicity against human NCI/ADR-RES cells assessed as cell growth at 10 uM after 48 hrs by SRB assay relative to control; conditions: read-out: Activity
K562 = assay: Cytotoxicity against human K562 cells assessed as cell growth at 10 uM after 48 hrs by SRB assay relative to control; conditions: K562, 48 h, read-out: Activity; method in brief: as §1
Malme-3M = assay: Cytotoxicity against human MALME-3M cells assessed as cell growth at 10 uM after 48 hrs by SRB assay relative to control; conditions: read-out: Activity; method in brief: as §1
NCI-H23 = assay: Cytotoxicity against human NCI-H23 cells assessed as cell growth at 10 uM after 48 hrs by SRB assay relative to control; conditions: NCI-H23, 48 h, read-out: Activity
U-251 = assay: Cytotoxicity against human U251 cells assessed as cell growth at 10 uM after 48 hrs by SRB assay relative to control; conditions: U-251, 48 h, read-out: Activity; method in brief: as §2
SK-MEL-5 = assay: Cytotoxicity against human SK-MEL-5 cells assessed as cell growth at 10 uM after 48 hrs by SRB assay relative to control; conditions: SK-MEL-5, 48 h, read-out: Activity
RPMI-8226 = assay: Cytotoxicity against human RPMI8226 cells assessed as cell growth at 10 uM after 48 hrs by SRB assay relative to control; conditions: RPMI-8226, 48 h, read-out: Activity
HCC 2998 = assay: Cytotoxicity against human HCC2998 cells assessed as cell growth at 10 uM after 48 hrs by SRB assay relative to control; conditions: HCC 2998, 48 h, read-out: Activity; method in brief: as §1
SNB-75 = assay: Cytotoxicity against human SNB75 cells assessed as cell growth at 10 uM after 48 hrs by SRB assay relative to control; conditions: SNB-75, 48 h, read-out: Activity
OVCAR-4 = assay: Cytotoxicity against human OVCAR4 cells assessed as cell growth at 10 uM after 48 hrs by SRB assay relative to control; conditions: OVCAR-4, 48 h, read-out: Activity
NCI-H322M = assay: Cytotoxicity against human NCI-H322M cells assessed as cell growth at 10 uM after 48 hrs by SRB assay relative to control; conditions: read-out: Activity
RXF 393 = assay: Cytotoxicity against human RXF393 cells assessed as cell growth at 10 uM after 48 hrs by SRB assay relative to control; conditions: RXF 393, 48 h, read-out: Activity
HL-60(TB) = assay: Cytotoxicity against human HL-60(TB) cells assessed as cell growth at 10 uM after 48 hrs by SRB assay relative to control; conditions: HL-60, 48 h, read-out: Activity

Structure (SMILES)	growth at 10 µM (CCRF-CEM)	growth at 10 µM (HT-29)	growth at 10 µM (SK-MEL-2)	growth at 10 µM (UACC-62)	growth at 10 µM (HOP-62)	growth at 10 µM (MCF7)	growth at 10 µM (SK-OV-3)	growth at 10 µM (NCI-H226)	growth at 10 µM (MDA-MB-468)	growth at 10 µM (SW-620)	growth at 10 µM (A549)	growth at 10 µM (KM12)	growth at 10 µM (HCT-116)	growth at 10 µM (NCI/ADR-RES)	growth at 10 µM (K562)	growth at 10 µM (Malme-3M)	growth at 10 µM (NCI-H23)	growth at 10 µM (U-251)	growth at 10 µM (SK-MEL-5)	growth at 10 µM (RPMI-8226)	also measured
CCOC(=O)CCCn1c(C)c(C)c2c1N=C(SC)N1CC(=O)N=C21	100%	109%	113%	106%	112%	96%	127%	113%	55%	110%	102%	154%	111%	112%	94%	119%	117%	105%	100%	95%	growth at 10 µM (HCC 2998): 129%; growth at 10 µM (SNB-75): 90%; growth at 10 µM (OVCAR-4): 100%; growth at 10 µM (NCI-H322M): 111%; growth at 10 µM (RXF 393): 121%; growth at 10 µM (HL-60(TB)): 94%
CSC1=Nc2c(c(C)c(C)n2CCCC(=O)O)C2=NC(=O)CN12	105%	108%	111%	111%	98%	95%	113%	110%	97%	110%	117%	112%	111%	114%	93%	115%	109%	107%	101%	110%	growth at 10 µM (HCC 2998): 118%; growth at 10 µM (SNB-75): 111%; growth at 10 µM (OVCAR-4): 104%; growth at 10 µM (NCI-H322M): 112%; growth at 10 µM (RXF 393): 122%; growth at 10 µM (HL-60(TB)): 95%
CCOC(=O)CCCn1c2c(c(C)c1-c1ccccc1)C1=NC(=O)CN1C(SC)=N2	71%	103%	114%	95%	111%	84%	123%	110%	87%	110%	108%	96%	112%	95%	90%	116%	110%	102%	78%	81%	growth at 10 µM (HCC 2998): 127%; growth at 10 µM (SNB-75): 80%; growth at 10 µM (OVCAR-4): 94%; growth at 10 µM (NCI-H322M): 108%; growth at 10 µM (RXF 393): 108%; growth at 10 µM (HL-60(TB)): 90%
CSC1=Nc2c(c(C)c(-c3ccccc3)n2CCCC(=O)O)C2=NC(=O)CN12	102%	97%	117%	95%	88%	94%	114%	107%	90%	94%	101%	100%	96%	98%	99%	133%	105%	90%	97%	88%	growth at 10 µM (HCC 2998): 106%; growth at 10 µM (SNB-75): 83%; growth at 10 µM (OVCAR-4): 92%; growth at 10 µM (NCI-H322M): 131%; growth at 10 µM (RXF 393): 96%; growth at 10 µM (HL-60(TB)): 83%
COC(=O)C(Cc1cnc[nH]1)NC(=O)CCCn1c(C)c(C)c2c1N=C(SC)N1CC(=O)N=C21 (configuration not stated)	105%	96%	105%	109%	103%	92%	125%	111%	96%	98%	98%	106%	100%	110%	97%	108%	109%	96%	98%	100%	growth at 10 µM (HCC 2998): 103%; growth at 10 µM (SNB-75): 79%; growth at 10 µM (OVCAR-4): 90%; growth at 10 µM (NCI-H322M): 105%; growth at 10 µM (RXF 393): 112%; growth at 10 µM (HL-60(TB)): 92%
CSC1=Nc2c(c(C)c(C)n2CCCC(=O)NCCc2cnc[nH]2)C2=NC(=O)CN12	104%	95%	121%	100%	109%	94%	127%	106%	89%	104%	101%	171%	96%	110%	100%	109%	103%	101%	101%	87%	growth at 10 µM (HCC 2998): 118%; growth at 10 µM (SNB-75): 78%; growth at 10 µM (OVCAR-4): 93%; growth at 10 µM (NCI-H322M): 111%; growth at 10 µM (RXF 393): 116%; growth at 10 µM (HL-60(TB)): 100%
CSC1=Nc2c(c(C)c(-c3ccccc3)n2CCCN2CCN(C)CC2)C2=NC(=O)CN12	86%	98%	92%	87%	89%	86%	96%	76%	79%	101%	90%	99%	93%	98%	93%	125%	94%	101%	91%	66%	growth at 10 µM (HCC 2998): 100%; growth at 10 µM (SNB-75): 51%; growth at 10 µM (OVCAR-4): 89%; growth at 10 µM (NCI-H322M): 97%; growth at 10 µM (RXF 393): 106%; growth at 10 µM (HL-60(TB)): 91%
